Only some compounds are listed: those with a hit (about 2.1% of all), similar ones and a draw of the others.
Mot1-301 SUMO: yeast Mot1-301 growth rescue at high temperature, primary screen, SUMOylation pathway inhibitor project, S. cerevisiae, ATP luminescence, 38.5C | growth rescue, % at 18.8 µM | S. cerevisiae Mot1-301 growth rescue; percent above DMSO median, 100 means doubled | hit rate 1% among 320,000 | AID 2716, 2010;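 active means every valid replicate shows activation above 250% relative to neutral control wells; inactive means the rest, any valid replicate at or below 250%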;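 further: OY570 slx delta 5 strain wells were the positive control but not used for scaling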
RTF Ca sens act: cardiac RTF calcium sensitivity activators, primary screen, biochemical, IANBD-TnC fluorescence, EC20 calcium; hit rate 0.24% among 340,000; AID 493008, 2010; activation, % at 7.2 µM; IANBD-labeled TnC RTF fluorescence at EC20 calcium; 0% EC20 calcium, 100% full calcium;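 active means activation above the mean over all tested compounds plus 3 SD, cut at about 30% in these data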;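 further: rise in fluorescence read as greater calcium sensitivity of cardiac thin filaments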
UCH37 DUB inh: inhibitors of human UCH37 deubiquitinase, primary screen, biochemical, Ub-AMC cleavage, fluorescence. purified proteasome/UCH37. Ubiquitin carboxyl-terminal hydrolase isozyme L5 (Homo sapiens), Q9Y5K5. AID 588478, 2011. inhibition, % (test concentration not listed). hit rate 0.33% among 330,000;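 active means mean inhibition over replicate wells above about 20%, limit read from the data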;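 further: 0% = compound-free wells with enzyme and 100% = wells lacking proteasome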
Target sequence (Q9Y5K5 whole entry, looked up): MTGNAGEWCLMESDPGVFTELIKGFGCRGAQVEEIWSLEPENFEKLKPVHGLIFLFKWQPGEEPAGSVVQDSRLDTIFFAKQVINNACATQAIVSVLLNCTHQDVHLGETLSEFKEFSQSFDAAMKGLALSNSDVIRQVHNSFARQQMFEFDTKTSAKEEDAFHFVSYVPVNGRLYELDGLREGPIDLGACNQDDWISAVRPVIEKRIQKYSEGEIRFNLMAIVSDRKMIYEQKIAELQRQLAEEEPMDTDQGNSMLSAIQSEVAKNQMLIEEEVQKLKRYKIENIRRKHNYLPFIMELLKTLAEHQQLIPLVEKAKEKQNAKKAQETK
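Assay system: Proteasome-bound UCH37. Buffer or medium: pH 7.4 Tris-HCl (50 mM) with ovalbumin, ATP-MgCl2, DTT. Incubation: 30 min preincubation with enzyme, 25 min cleavage at room temperature. Measured by: fluorescence, ex 355 nm, em 460 nm. Read-out basis: percent inhibition. Control set: wells without proteasome as full block, compound-free enzyme plus substrate as uninhibited.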
Efflux pump inh: inhibitors of Candida efflux pumps in yeast, primary screen, S. cerevisiae, Nile Red, multiplex; S. cerevisiae Candida pump triplex; inhibition, % at 10 µM; hit rate 0.44% among 330,000; AID 485275, 2010;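 active means plate passing quality check with inhibition over a set limit, or well fluorescence over plate mean plus 4 SD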;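 further: Nile Red retained in pooled yeast measured as flow cytometry median fluorescence; 0% = buffer negative control and 100% = Enniatin B positive control; higher means more Nile Red kept so more efflux inhibition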
RTF Ca sens inh: cardiac RTF calcium sensitivity inhibitors, primary screen, biochemical, IANBD-TnC fluorescence, EC70 calcium | IANBD-labeled cardiac RTF, Ca2+ fluorescence | inhibition, % at 7.15 µM | hit rate 0.12% among 340,000 | AID 493244, 2011;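 active means inhibition above the mean inhibition of all tested compounds plus 3 SD, cut at about 17% in these data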;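 further: assay run at fixed EC70 calcium of 1.6 mM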
ARNT TACC3 PPI: disruptors of ARNT/TACC3 protein interaction, primary screen, biochemical, AlphaScreen, single concentration; AlphaScreen His-ARNT PAS-B/GST-TACC3 binding, luminescence; TACC3 fragment carries E629A point mutation; inhibition, % at 9.99 µM; hit rate 0.66% among 390,000; AID 623870, 2012;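 active means mean inhibition of replicates at least 50% and at least half of replicates each reaching 50%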;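 further: 0% = complete ARNT plus TACC3 wells and 100% = ARNT alone without TACC3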
UCH37 confirm: retest of human UCH37 deubiquitinase inhibitors, confirmation, biochemical, Ub-AMC cleavage rate, fluorescence | Proteasome-bound UCH37 | hit rate 27% among 480 | shares compounds with UCH37 DUB inh | inhibition, % at 20 µM;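 active means average inhibition over replicates above about 50%, so the earlier screening hit is confirmed, limit read from the data; inactive means the rest, counted as false positives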;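 further: based on cleavage rate fitted by regression over a 30 min kinetic read; 0% = proteasome plus Ub-AMC and 100% = Ub-AMC without proteasome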
* hit, by the source's call; . = no result given.

SMILES	Mot1-301 SUMO	RTF Ca sens act	UCH37 DUB inh	Efflux pump inh	RTF Ca sens inh	ARNT TACC3 PPI	UCH37 confirm
O=C(O)CC1OCC=C2CN3CCC45C6=CC(=O)C(=O)C([N+](=O)[O-])=C6NC4C1C2CC35 (stereo not given)	-18	-3	97*	1	1	30	97*
Cc1c(N=Cc2c(O)n(C)c(=O)[nH]c2=O)c(=O)n(-c2ccccc2)n1C	0	.	11	0	.	.	.
O=C(Cc1ccncc1)N1CCCCN2[C@H](CO)[C@H](c3ccc(-c4ccncc4)cc3)[C@@H]2C1	.	.	.	.	.	1	.
Cn1c(O)c(C(=O)c2ccccc2)c(=O)n(C)c1=O	1	-2	42*	0	-3	-28	7
Cc1ccccc1-c1ccc([C@H]2[C@@H](CO)N3CCCCN(C(=O)Cc4ccccn4)C[C@@H]23)cc1	.	.	.	.	.	-1	.
O=C1C(=O)c2ccccc2-c2ccccc21	152	2	87*	0	9	-31	101*
O=P(C(=NO)N1CCCCC1)(N1CCOCC1)N1CCOCC1	.	.	4	.	.	.	.
O=C(O)C1(c2ccc(Cl)cc2)CCC1	.	-6	-1	0	-5	-2	.
C/C=C/c1ccc([C@@H]2[C@@H](CO)N3CCCCN(C(=O)Cc4cccnc4)C[C@@H]23)cc1	.	.	.	.	.	-9	.
Cc1cccc(-n2c(O)c(/C=N/Nc3nc4c(c(=O)n(C)c(=O)n4C)n3C)c(=O)[nH]c2=S)c1	-19	3	27*	1	-10	72*	22
COC(=O)C1=C(c2cccc(C#N)c2)C[C@@H]2CC[C@H]1N2C(=O)NCCOc1ccccc1Cl	1	1	46*	0	-6	0	7
C=C(C)C(Cc1c(OC)ccc(C(=O)/C=C/c2ccc(O)cc2)c1O)OO (stereo not given)	.	1	49*	0	2	8	19
CN1/C(=C\C=C2C(=O)NC(=O)NC2=O)C(C)(C)c2ccccc21	4	109*	39*	0	-182	-1	6
CC(C)(C)N1C(=O)NC(=O)/C(=C\c2ccc3c(c2)CCN3CCCCl)C1=O	-15	1	64*	0	-3	-7	1
COC(=O)[C@@H]1[C@@H](CO)[C@@H]2Cn3c(ccc(-c4cncnc4)c3=O)[C@H]1N2S(=O)(=O)c1ccccc1C	.	.	.	.	.	-4	.
Cc1nc2c(=O)n(C)c(=O)nc-2n(C)n1	-19	-3	100*	0	-4	19	100*
CC(=Nc1c(C)n(C)n(-c2ccccc2)c1=O)c1c(O)n(Cc2ccccc2)c(=O)[nH]c1=O	160	2	4	0	3	8	.
O=C1NC(=O)C(Nc2ccc(Cl)c(Cl)c2)C(=O)N1	.	-3	59*	.	-5	25*	-2
CCOP(=O)(OCC)C(NC(=O)c1ccccc1C)C(Cl)(Cl)Cl (stereo not given)	-18	10	3	0	10	2	.
COC(=O)[C@@H]1[C@@H](CO)[C@@H]2Cn3c(ccc(-c4cccnc4)c3=O)[C@H]1N2S(=O)(=O)c1ccccc1F	.	.	.	.	.	-3	.
O=c1c2ccccc2nc(N2CCCC2)n1-c1ccccc1	106	-4	-109	0	-7	-5	.
CN1CCN(c2ccc([N+](=O)[O-])c3no[n+]([O-])c23)CC1	233	282*	42*	0	-348	38*	29
Cc1ccc2c(c1)CC1(CN2C)C(=O)NC(=O)N(CCC2=CCCCC2)C1=O (stereo not given)	4	4	35*	0	-1	26	20

Screening results deposited in PubChem by several laboratories.
